Results reported in ChEMBL document CHEMBL3763097, “Synthesis and biological evaluation of 5,10-dihydro-11H-dibenzo[b,e][1,4]diazepin-11-one structural derivatives as anti-cancer and apoptosis inducing agents” (Eur J Med Chem, 2016).
Activity calls are given as the source filed them. The calls are words filed in the database; no cut-off is given here.

Key:
A549 [1] = test: Induction of apoptosis in human A549 cells after 24 hrs by Annexin V-FITC/PI dual staining based flow cytometry; type: functional, cell-based
A549 [2] = test: Cell cycle arrest in human A549 cells assessed as accumulation at G2/M phase at 2 uM after 24 to 48 hrs by propidium iodide staining based flow cytometry (reference value: 22.3 to 31%); type: functional
Procedure, shortened: (§1)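 Cells were seeded at 1×10^6 per well and treated 24 h later with 0.5, 1 or 2 µM compound; DMSO-treated cells served as control. Methods give harvest at 48 h (floating plus trypsinised cells); the figure legend says 24 h. Cells were fixed in 70% ethanol for 30 min at 4 °C and stained with PI, Triton X-100 and RNase A for 15 min in the dark. 10000 events were counted by flow cytometry.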

A549 [3] = test: Induction of apoptosis in human A549 cells assessed as viable cells at 2 uM after 24 hrs by Annexin V-FITC/PI dual staining based flow cytometry (reference value: 85%); type: functional; conditions: A549, 24 h, read-out: Activity
A549 [4] = test: Induction of apoptosis in human A549 cells assessed as condensation of nuclei at 0.5 to 2 uM after 48 hrs by Hoechst […] staining based fluorescence microscopy; type: functional, cell-based
Procedure, shortened: (§2)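 Cells at 25×10^4 per well were allowed to adhere 24 h, then treated with 0.5, 1 and 2 µM compound for 48 h at 37 °C. After a PBS wash they were stained with Hoechst […] (5 µg/mL) for 30 min at room temperature and washed twice. Nuclear morphology was viewed by fluorescence microscopy (ex 350/em 460 nm).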

A549 [5] = test: Cytotoxicity against human A549 cells assessed as inhibition of colony formation after 24 hrs by methylene blue staining-based assay; type: functional, cell-based
Procedure, shortened: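 Clonogenic assay. Cells were plated at 500 per well and allowed to adhere 24 h. Compound was added at 0.1, 1 and 10 µM for 24 h, then medium was replaced and cells grown a further 14 days. Colonies were fixed with 4% paraformaldehyde, stained with 0.5% methylene blue in PBS for 30 min, rinsed and photographed.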

A549 [6] = test: Cytotoxicity against human A549 cells assessed as growth inhibition after 72 hrs by MTT assay; type: functional, cell-based; conditions: A549, 72 h
Procedure, shortened: (§3)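 Cells in RPMI 1640 (PC-3, A549, MDA-MB-231) or DMEM (U87MG, MCF-7) with 10% FBS, passages 4-10, were seeded at 3000-5000 per well and left 24 h. Compounds in DMSO/medium were added for 72 h; DMSO served as control. MTT (5 mg/mL) was added for 4 h and formazan dissolved in DMSO. Absorbance was read at 570 nm minus 630 nm. % inhibition was taken versus DMSO, with IC50 by probit; mean ± SD of three experiments in triplicate.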

A549 [7] = test: Induction of reactive oxygen species generation in human A549 cells at 0.5 to 2 uM after 48 hrs by carboxy-DCFDA staining based spectrofluorometry relative to control; type: functional
A549 [8] = test: Induction of apoptosis in human A549 cells assessed as viable cells at 0.5 uM after 24 hrs by Annexin V-FITC/PI dual staining based flow cytometry (reference value: 85%); type: functional; conditions: A549, 24 h, read-out: Activity
MDA-MB-231 [9] = test: Induction of apoptosis in human MDA-MB-231 cells assessed as necrotic cells at 0.5 uM after 24 hrs by Annexin V-FITC/PI dual staining based flow cytometry (reference value: 1.9%); type: functional
MDA-MB-231 [10] = test: Cell cycle arrest in human MDA-MB-231 cells assessed as accumulation at G0/G1 phase at 0.5 uM after 24 to 48 hrs by propidium iodide staining based flow cytometry (reference value: 74.4%); type: functional; procedure, shortened: as §1
A549 [11] = test: Antimigratory activity in human A549 cells at 0.5 to 2 uM measured after 24 to 48 hrs by wound healing assay; type: functional, cell-based
Procedure, shortened: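 Wound-healing assay. Cells were seeded at 5×10^5 per well and grown 24 h to a confluent monolayer, then scratched once across the middle with a sterile pipette tip and washed twice with PBS. Compound was added at 0.5, 1 and 2 µM. Wound closure was photographed by phase-contrast microscopy at 0, 24 and 48 h in three or more random fields.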

MDA-MB-231 [12] = test: Cell cycle arrest in human MDA-MB-231 cells assessed as accumulation at G0/G1 phase at 2 uM after 24 to 48 hrs by propidium iodide staining based flow cytometry (reference value: 74.4%); type: functional; procedure, shortened: as §1
MDA-MB-231 [13] = test: Disruption of mitochondrial membrane potential in human MDA-MB-231 cells after 48 hrs by Rhodamine-123 staining based spectrofluorometry; type: functional, cell-based
Procedure, shortened: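 Cells were seeded at 5×10^5 cells/mL overnight and treated with 0.5, 1 and 2 µM compound; the methods say 24 h and the results text says 48 h. Trypsinised cells were washed and stained with rhodamine-123 (2 µM in PBS) for 30 min at room temperature in the dark, washed and read by spectrofluorometer. Data are mean ± SD of three independent experiments.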

MDA-MB-231 [14] = test: Induction of apoptosis in human MDA-MB-231 cells assessed as necrotic cells at 2 uM after 24 hrs by Annexin V-FITC/PI dual staining based flow cytometry (reference value: 1.9%); type: functional
MDA-MB-231 [15] = test: Induction of reactive oxygen species generation in human MDA-MB-231 cells at 0.5 to 2 uM after 48 hrs by carboxy-DCFDA staining based spectrofluorometry relative to control; type: functional
A549 [16] = test: Induction of apoptosis in human A549 cells assessed as necrotic cells at 1 uM after 24 hrs by Annexin V-FITC/PI dual staining based flow cytometry (reference value: 5.2%); type: functional
A549 (human) = test: Induction of apoptosis in human A549 cells assessed as late apoptotic cells at 2 uM after 24 hrs by Annexin V-FITC/PI dual staining based flow cytometry (reference value: 6.2%)
MDA-MB-231 [17] = test: Induction of apoptosis in human MDA-MB-231 cells assessed as condensation of nuclei at 0.5 to 2 uM after 48 hrs by Hoechst […] staining based fluorescence microscopy; type: functional, cell-based; procedure, shortened: as §2
A549 [18] = test: Induction of apoptosis in human A549 cells assessed as necrotic cells at 0.5 uM after 24 hrs by Annexin V-FITC/PI dual staining based flow cytometry (reference value: 5.2%); type: functional
MCF7 = test: Cytotoxicity against human MCF7 cells assessed as growth inhibition after 72 hrs by MTT assay; type: functional, cell-based; conditions: MCF7, 72 h; procedure, shortened: as §3
A549 [19] = test: Cell cycle arrest in human A549 cells assessed as accumulation at G2/M phase after 24 to 48 hrs by propidium iodide staining based flow cytometry; type: functional; procedure, shortened: as §1
MDA-MB-231 [20] = test: Induction of apoptosis in human MDA-MB-231 cells after 24 hrs by Annexin V-FITC/PI dual staining based flow cytometry; type: functional, cell-based
MDA-MB-231 [21] = test: Induction of apoptosis in human MDA-MB-231 cells assessed as necrotic cells at 1 uM after 24 hrs by Annexin V-FITC/PI dual staining based flow cytometry (reference value: 1.9%); type: functional
[22] = Cytotoxicity against human U87MG cells assessed as growth inhibition after 72 hrs by MTT assay; type: functional, cell-based, U-87MG ATCC; conditions: U-87 MG; procedure, shortened: as §3
A549 [23] = test: Induction of apoptosis in human A549 cells assessed as early apoptotic cells at 0.5 uM after 24 hrs by Annexin V-FITC/PI dual staining based flow cytometry (reference value: 5.3%); type: functional
A549 [24] = test: Induction of apoptosis in human A549 cells assessed as late apoptotic cells at 1 uM after 24 hrs by Annexin V-FITC/PI dual staining based flow cytometry (reference value: 4.5%); type: functional

O=C1c2ccccc2Nc2ccccc2N1Cc1cn(Cc2ccccc2)nn1
Activity (A549 [1]): Dose-dependent effect | Activity (A549 [2]): 51.3% | viability at 2 µM (A549 [3]): 63.8% | Activity (A549 [4]): Active | inhibition (A549 [5]): Dose-dependent effect | IC50 (A549 [6]): 0.71 µM | fold change (FC) (A549 [7]): 1.8 | viability at 0.5 µM (A549 [8]): 75% | Activity (MDA-MB-231 [9]): 2.5% | Activity (MDA-MB-231 [10]): 73.6% | inhibition (A549 [11]): Dose-dependent effect | Activity (MDA-MB-231 [12]): 33.3% | Activity (MDA-MB-231 [13]): Dose-dependent effect | Activity (MDA-MB-231 [14]): 2.5% | fold change (FC) (MDA-MB-231 [15]): 2.09 | Activity (A549 [16]): 1.9% | Activity (A549 (human)): 15.6% | Activity (MDA-MB-231 [17]): Active | Activity (A549 [18]): 2.5% | IC50 (MCF7): 7.29 µM | Activity (A549 [19]): Dose-dependent effect | Activity (MDA-MB-231 [20]): Dose-dependent effect | Activity (MDA-MB-231 [21]): 1.4% | IC50 [22]: 6.97 µM | Activity (A549 [23]): 9.4% | Activity (A549 [24]): 10.7%
